In ChEMBL document CHEMBL1153240, “Microwave assisted synthesis and in vitro cytotoxicities of substituted (Z)-2-amino-5-(1-benzyl-1H-indol-3-yl)methylene-1-methyl-1H-imidazol-4(5H)-ones against human tumor cell lines” (2010):

Columns and labels:
Type in all cases: functional
[1] = tested on: CCRF-CEM; test: Cytotoxicity against human CCRF-CEM cells
Outline: (§1)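 NCI 60-cell-line panel, five-dose response study. Effect is plotted against log10 drug concentration for each cell line. GI50 is the molar concentration giving a 50% reduction in net protein increase relative to control cells. LC50 is the concentration lethal to 50% of cells.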

[2] = tested on: HL-60; test: Cytotoxicity against human HL60 cells; outline: as §1
[3] = tested on: K562; test: Cytotoxicity against human K562 cells; outline: as §1
[4] = tested on: MOLT-4; test: Cytotoxicity against human MOLT4 cells; outline: as §1
[5] = Cytotoxicity against human […] cells; outline: as §1
[6] = tested on: SR; test: Cytotoxicity against human SR cells; outline: as §1
[7] = tested on: A549; test: Cytotoxicity against human A549 cells; outline: as §1
[8] = tested on: EKVX; test: Cytotoxicity against human EKVX cells; outline: as §1
[9] = tested on: HOP-62; test: Cytotoxicity against human HOP62 cells; outline: as §1
[10] = tested on: NCI-H226; test: Cytotoxicity against human NCI-H226 cells; outline: as §1
[11] = tested on: NCI-H23; test: Cytotoxicity against human NCI-H23 cells; outline: as §1
[12] = tested on: NCI-H322M; test: Cytotoxicity against human NCI-H322M cells; outline: as §1
[13] = tested on: NCI-H460; test: Cytotoxicity against human NCI-H460 cells; outline: as §1
[14] = tested on: NCI-H522; test: Cytotoxicity against human NCI-H522 cells; outline: as §1
[15] = tested on: COLO 205; test: Cytotoxicity against human COLO205 cells
Outline: (§2)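 NCI 60-cell-line panel, five-concentration dose-response. Cytotoxic effect was plotted against log10 drug concentration for each line. GI50 is the molar concentration giving a 50% reduction in net protein increase relative to control cells. LC50 is the concentration lethal to 50% of cells. Both were read from the curves.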

[16] = tested on: HCC 2998; test: Cytotoxicity against human HCC2998 cells; outline: as §1
[17] = tested on: HCT-116; test: Cytotoxicity against human HCT116 cells; outline: as §1
[18] = tested on: HCT-15; test: Cytotoxicity against human HCT15 cells; outline: as §1
[19] = tested on: HT-29; test: Cytotoxicity against human HT-29 cells; outline: as §2
[20] = tested on: KM12; test: Cytotoxicity against human KM12 cells; outline: as §1
[21] = tested on: SW-620; test: Cytotoxicity against human SW620 cells
Outline: (§3)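 NCI 60 human tumor cell line panel, five-dose dose-response study. Cytotoxic effect was plotted against log10 drug concentration for each cell line. GI50 is the molar concentration giving 50% reduction in net protein increase versus control cells. LC50 is the concentration lethal to 50% of cells.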

[22] = tested on: SF-539; test: Cytotoxicity against human SF539 cells; outline: as §1
[23] = tested on: SNB-19; test: Cytotoxicity against human SNB19 cells; outline: as §1
[24] = tested on: SNB-75; test: Cytotoxicity against human SNB75 cells; outline: as §1
[25] = tested on: U-251; test: Cytotoxicity against human U251 cells; outline: as §3
[26] = tested on: LOX IMVI; test: Cytotoxicity against human LOXIMVI cells; outline: as §1
[27] = tested on: Malme-3M; test: Cytotoxicity against human MALME-3M cells; outline: as §1
[28] = tested on: M14; test: Cytotoxicity against human M14 cells; outline: as §1
[29] = tested on: MDA-MB-435; test: Cytotoxicity against human MDA-MB-435 cells; outline: as §2
[30] = tested on: SK-MEL-2; test: Cytotoxicity against human SK-MEL-2 cells; outline: as §1
[31] = tested on: SK-MEL-28; test: Cytotoxicity against human SK-MEL-28 cells; outline: as §1
[32] = tested on: SK-MEL-5; test: Cytotoxicity against human SK-MEL-5 cells; outline: as §1
[33] = tested on: UACC-257; test: Cytotoxicity against human UACC257 cells; outline: as §3
[34] = tested on: IGROV-1; test: Cytotoxicity against human IGROV1 cells; outline: as §1
[35] = tested on: OVCAR-3; test: Cytotoxicity against human OVCAR-3 cells; outline: as §1
[36] = tested on: OVCAR-4; test: Cytotoxicity against human OVCAR4 cells; outline: as §1
[37] = tested on: OVCAR-5; test: Cytotoxicity against human OVCAR5 cells; outline: as §1
[38] = tested on: OVCAR-8; test: Cytotoxicity against human OVCAR8 cells; outline: as §1
[39] = tested on: NCI/ADR-RES; test: Cytotoxicity against human NCI/ADR-RES cells; outline: as §1
[40] = tested on: SK-OV-3; test: Cytotoxicity against human SKOV3 cells; outline: as §1
[41] = tested on: 786-0; test: Cytotoxicity against human 786-0 cells; outline: as §1
[42] = tested on: A498; test: Cytotoxicity against human A498 cells; outline: as §1
[43] = tested on: ACHN; test: Cytotoxicity against human ACHN cells; outline: as §1
[44] = tested on: CAKI-1; test: Cytotoxicity against human Caki1 cells; outline: as §1
[45] = tested on: RXF 393; test: Cytotoxicity against human RXF393 cells; outline: as §1
[46] = tested on: SN12C; test: Cytotoxicity against human SN12C cells; outline: as §1
[47] = tested on: TK-10; test: Cytotoxicity against human TK10 cells; outline: as §3
[48] = tested on: UO-31; test: Cytotoxicity against human UO31 cells; outline: as §3
[49] = tested on: PC-3; test: Cytotoxicity against human PC3 cells; outline: as §1
[50] = tested on: DU-145; test: Cytotoxicity against human DU145 cells; outline: as §1
[51] = tested on: MCF7; test: Cytotoxicity against human MCF7 cells; outline: as §1
[52] = tested on: MDA-MB-231; test: Cytotoxicity against human MDA-MB-231 cells; outline: as §1
[53] = Cytotoxicity against human Hs 578T cells; outline: as §1
[54] = tested on: BT-549; test: Cytotoxicity against human BT549 cells; outline: as §1
[55] = tested on: T47D; test: Cytotoxicity against human T47D cells; outline: as §3
[56] = tested on: MDA-MB-468; test: Cytotoxicity against human MDA-MB-468 cells; outline: as §1
[57] = tested on: HOP-92; test: Cytotoxicity against human HOP92 cells; outline: as §1
[58] = tested on: SF-268; test: Cytotoxicity against human SF268 cells; outline: as §1
[59] = tested on: SF-295; test: Cytotoxicity against human SF295 cells; outline: as §1
[60] = read-out: LC50 (the source's name)

For `COC(=O)c1ccc(Cn2cc(/C=C3/C(=O)N=C(N)N3C)c3ccccc32)cc1`, the GI50 [1] was 2.91 µM, the CC50 [1, 60] was greater than 100 µM and the GI50 [2] was 2.67 µM. It also gave an LC50 [2] greater than 100 µM, a GI50 [3] of 2.23 µM and a CC50 [3, 60] greater than 100 µM. The GI50 [4] was 2.42 µM, the CC50 [4, 60] was greater than 100 µM and the GI50 [5] was 3.25 µM. The LC50 (concentration lethal to 50% of cells) [5] was greater than 100 µM, the GI50 [6] was 2.48 µM and the CC50 [6, 60] was greater than 100 µM. For the same compound, the GI50 [7] was 5.05 µM, the CC50 [7, 60] was greater than 100 µM and the GI50 [8] was greater than 100 µM. It also gave a CC50 [8, 60] greater than 100 µM, a GI50 [9] of 1.99 µM and a CC50 [9, 60] of 33 µM. It also gave a GI50 [10] of 2.26 µM, an LC50 [10] greater than 100 µM and a GI50 [11] of 3.23 µM. It also gave an LC50 (concentration lethal to 50% of cells) [11] of 58.8 µM, a GI50 [12] of 2.56 µM and a CC50 [12, 60] greater than 100 µM. For the same compound, the GI50 [13] was 2.55 µM, the CC50 [13, 60] was greater than 100 µM and the GI50 [14] was 1.93 µM. It also gave an LC50 [14] greater than 100 µM, a GI50 [15] of 1.91 µM and a GI50 [16] of 2.99 µM. It also gave a CC50 [16, 60] of 4.71 µM, a GI50 [17] of 1.79 µM and a CC50 [17, 60] of 7.7 µM. The GI50 [18] was 2.27 µM, the CC50 [18, 60] was greater than 100 µM and the GI50 [19] was 2.17 µM. The GI50 [20] was 3.18 µM, the CC50 [20, 60] was greater than 100 µM and the GI50 [21] was 2.2 µM. It also gave a CC50 [21, 60] greater than 100 µM, a GI50 [22] of 1.54 µM and a CC50 [22, 60] of 5.56 µM. It also gave a GI50 [23] of 2.39 µM, a CC50 [23, 60] of 31 µM and a GI50 [24] of 1.46 µM. The LC50 (concentration lethal to 50% of cells) [24] was 5.47 µM, the GI50 [25] was 1.81 µM and the CC50 [25, 60] was 7.72 µM. For the same compound, the GI50 [26] was 1.89 µM, the LC50 [26] was 8.66 µM and the GI50 [27] was 1.7 µM. The CC50 [27, 60] was 8.33 µM, the GI50 [28] was 1.9 µM and the LC50 [28] was 7.25 µM. The GI50 [29] was 1.93 µM, the GI50 [30] was 2.7 µM and the CC50 [30, 60] was greater than 100 µM. For the same compound, the GI50 [31] was 1.78 µM, the CC50 [31, 60] was 6.14 µM and the GI50 [32] was 1.69 µM. It also gave an LC50 [32] of 5.75 µM, a GI50 [33] of 17.9 µM and an LC50 [33] greater than 100 µM. The GI50 [34] was 5.91 µM, the CC50 [34, 60] was greater than 100 µM and the GI50 [35] was 2.29 µM. The CC50 [35, 60] was 7.98 µM, the GI50 [36] was 2.18 µM and the CC50 [36, 60] was greater than 100 µM. The GI50 [37] was 1.9 µM, the CC50 [37, 60] was 18.5 µM and the GI50 [38] was 3.45 µM. It also gave a CC50 [38, 60] greater than 100 µM, a GI50 [39] of 9.46 µM and a CC50 [39, 60] greater than 100 µM. It also gave a GI50 [40] of 1.98 µM, a CC50 [40, 60] of 8.68 µM and a GI50 [41] of 1.75 µM. For the same compound, the LC50 [41] was 5.85 µM, the GI50 [42] was 14.1 µM and the CC50 [42, 60] was 53.2 µM. It also gave a GI50 [43] of 1.76 µM, a CC50 [43, 60] of 6.14 µM and a GI50 [44] of 35.1 µM. The GI50 [45] was 1.95 µM, the CC50 [45, 60] was 8.71 µM and the GI50 [46] was 1.74 µM. For the same compound, the CC50 [46, 60] was 8.59 µM, the GI50 [47] was 3.16 µM and the CC50 [47, 60] was greater than 100 µM. For the same compound, the GI50 [48] was 3.2 µM, the CC50 [48, 60] was greater than 100 µM and the GI50 [49] was 6.27 µM. It also gave a CC50 [49, 60] greater than 100 µM, a GI50 [50] of 2.25 µM and a CC50 [50, 60] of 14.8 µM. The GI50 [51] was 2.45 µM, the CC50 [51, 60] was 77.8 µM and the GI50 [52] was 2.01 µM. For the same compound, the LC50 [52] was 14.3 µM, the GI50 [53] was 2.17 µM and the LC50 [53] was greater than 100 µM. It also gave a GI50 [54] of 1.73 µM, a CC50 [54, 60] greater than 100 µM and a GI50 [55] of 1.5 µM. It also gave a CC50 [55, 60] of 5.74 µM, a GI50 [56] of 1.63 µM and an LC50 [56] of 6.78 µM. The GI50 [57] was 1.51 µM, the CC50 [57, 60] was 7.75 µM and the GI50 [58] was 2.56 µM. For the same compound, the CC50 [58, 60] was greater than 100 µM, the GI50 [59] was 2.36 µM and the CC50 [59, 60] was greater than 100 µM.
